Hits are enriched below; roughly 2.5% of the tested compounds scored in any of these assays.
ERAP1 inh: ERAP1 (human) enzyme inhibition. Q9NZ08. recombinant ERAP1, Leu-AMC fluorescence, 60 min. inhibition, % at 10.7 µM. actives 0.15% (n = 340,000);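 active = mean replicate inhibition of at least 30%, or all replicates individually reaching that 30% level; inactive = mean below 30% and not every replicate reaching it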;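 also: 0% = neutral control wells and 100% = L-leucinethiol positive control wells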
Target sequence (Q9NZ08 whole entry, looked up): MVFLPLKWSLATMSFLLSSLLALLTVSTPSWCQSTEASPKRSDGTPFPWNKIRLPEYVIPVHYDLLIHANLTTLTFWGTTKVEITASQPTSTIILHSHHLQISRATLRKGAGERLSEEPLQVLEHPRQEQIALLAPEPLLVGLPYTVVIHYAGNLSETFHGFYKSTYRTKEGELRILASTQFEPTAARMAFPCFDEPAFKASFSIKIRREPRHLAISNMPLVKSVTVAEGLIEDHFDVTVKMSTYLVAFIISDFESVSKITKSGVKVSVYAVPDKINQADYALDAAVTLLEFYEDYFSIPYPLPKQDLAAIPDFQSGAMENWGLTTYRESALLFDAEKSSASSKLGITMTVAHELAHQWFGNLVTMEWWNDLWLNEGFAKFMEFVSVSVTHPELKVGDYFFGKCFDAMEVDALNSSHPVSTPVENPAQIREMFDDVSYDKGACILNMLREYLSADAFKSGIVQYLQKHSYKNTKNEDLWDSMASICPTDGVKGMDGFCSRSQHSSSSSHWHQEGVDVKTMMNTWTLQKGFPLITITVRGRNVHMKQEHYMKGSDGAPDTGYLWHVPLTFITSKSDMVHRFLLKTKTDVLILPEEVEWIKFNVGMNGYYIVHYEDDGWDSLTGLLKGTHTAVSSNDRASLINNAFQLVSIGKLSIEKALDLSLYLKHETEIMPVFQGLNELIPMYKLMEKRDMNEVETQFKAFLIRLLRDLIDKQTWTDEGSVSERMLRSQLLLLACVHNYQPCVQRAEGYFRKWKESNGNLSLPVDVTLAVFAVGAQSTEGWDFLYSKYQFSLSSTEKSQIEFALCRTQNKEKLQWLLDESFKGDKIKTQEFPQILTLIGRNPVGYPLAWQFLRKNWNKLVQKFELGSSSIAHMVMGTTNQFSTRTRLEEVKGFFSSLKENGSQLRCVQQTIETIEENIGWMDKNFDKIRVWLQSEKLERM
DENV2 CPE: inhibitors of DENV2 cytopathic effect; CPE inhibition, % at 9.99 µM; actives 1.7% (n = 350,000); DENV2-infected cells, cytopathic effect rescue, plate reader; in the data active = CPE inhibition above about 20%, passing the limit was not always enough; inconclusive = no clear call, values can overlap the other calls; tested in BHK-21 cells;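 also: 0% = median of neutral control wells and 100% = median of positive control wells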
E-sel inducer: E-selectin induction on HUVECs; actives 0.37% (n = 260,000); activation, % at 7.58 µM; HUVEC E-selectin immunofluorescence imaging; normalized: neutral wells 0, TNF-alpha wells 100; AID 686992; P16581;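 active = mean E-selectin-positive cell signal at least 10% of the positive control, reached in at least 60% of replicates, without over 20% cell loss; inconclusive = no rule given, readout overlaps actives, possibly toxicity-flagged; inactive = the rest, including those meeting only one limit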
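Read-out: % PE-positive cells | Test system: HUVEC | Doses: One compound dose added by pin transfer | Buffer or medium: EGM-2 over gelatin coat | Signal: Immunofluorescence imaging | Benchmarks: TNF-alpha, DMSO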
PglD inh: blocks C. jejuni PglD acetyltransferase activity | actives 0.098% (n = 360,000) | inhibition, % at 12.5 µM | AID 602405 | purified PglD enzyme, DTNB colorimetric CoA detection; in the data active = inhibition above about 16%, passing the limit was not always enough; inconclusive = no clear call, values can overlap the other calls
SIRT5 block: blocks human SIRT5 desuccinylation of peptide | Purified SirT5, succinyl-peptide AMC, trypsin-coupled fluorescence | inhibition, % at 15 µM | actives 1.1% (n = 330,000) | AID 652115; in the data active = inhibition above about 15%; inconclusive = no clear call, values can overlap the other calls
* marks the source's active call; other numbers are inactive results; u = inconclusive; x = not tested or not shown; ! = a repeat was not active.

SMILES	ERAP1 inh	DENV2 CPE	E-sel inducer	PglD inh	SIRT5 block
Cc1ccc(S(=O)(=O)Nc2ccc3c(c2)C(=O)N([C@@H](C)CO)C[C@H](C)[C@H](CN(C)S(=O)(=O)c2ccccc2)OCCCC[C@H](C)O3)cc1	1	-2	0	-1	9
C[C@H](CO)N1C[C@H](C)[C@@H](CN(C)C(=O)Cc2ccccc2)OCCCC[C@H](C)Oc2ccc(NC(=O)Nc3ccc(C(F)(F)F)cc3)cc2C1=O	0	-2	2	0	1
O=C(NC(=S)NCCC1=CCCCC1)c1ccco1	2	0	x	x	-1
CC#CCN1C(=O)N[C@@H](c2ccccc2)C(C(=O)OC)=C1C	-5	33*	0	4	0
O=C(C[C@H]1CC[C@H]2[C@@H](COC[C@@H](O)CN2Cc2cccc(C(F)(F)F)c2)O1)NCc1ccc(F)cc1	-1	111*	1	0	2
CCCC(=O)Nc1ccc2c(c1)C(=O)N(C)C[C@@H](OC)[C@H](C)CN(C(=O)CC)[C@H](C)CO2	x	x	0	x	x
CN1[C@@H]2c3ccc(C4=CCCC4)c(=O)n3C[C@@H]2[C@@H](CO)[C@@H]1C(=O)NC1Cc2ccccc2C1	-2	-4	0	3	-3
Cc1ccc(CNC(=O)COC(=O)CCC(=O)c2cccs2)cc1	4	1	0	x	19*
CC(C)NC(=O)Nc1ccc2c(c1)CC(=O)N([C@@H](C)CO)C[C@@H](C)[C@H](CN(C)S(=O)(=O)c1ccc(F)cc1)O2	-1	45*	6	-1	1
CS(=O)(=O)N(CC(=O)N1CCOCC1)c1cccc(Cl)c1	34*	17	x	0	0
CC(C)NC(=O)N(C)C[C@H]1Oc2ccc(NS(=O)(=O)c3ccccc3)cc2C(=O)N([C@@H](C)CO)C[C@H]1C	1	1	0	1	2
CCCCC1Cc2[nH]c(=S)[nH]c(=O)c2C(c2ccc(C(C)C)cc2)O1 (stereo not drawn)	x	2	6	x	-5
C[C@H]1CN([C@@H](C)CO)C(=O)c2cc(NC(=O)NC3CCCCC3)ccc2O[C@H]1CN(C)Cc1ccncc1	-3	25*	0	2	-3
COc1ccccc1/C=C1\C(=O)Nc2ccccc21	0	u	x	1	16*
CCCC(=O)Nc1ccc2c(c1)C(=O)N(C)C[C@H](OC)[C@@H](C)CN(Cc1ccc(-c3ccccn3)cc1)[C@H](C)CO2	1	36*	0	-6	x
Nc1nc(SCC(=O)N2CCCc3ccccc32)n[nH]1	3	-4	0	-1	-1
COc1cccc(NC(=O)N2CC(=O)N3[C@H](CO)[C@@H](c4ccc(C#CCC5CCCC5)cc4)[C@@H]3C2)c1	-1	1	0	x	24*
CN1CCN(C(=O)CN2C(=O)CC(C)(C)S(=O)(=O)c3ccccc32)CC1	x	x	x	-6	x
Cc1[nH]n(-c2ccccc2)c(=O)c1/C=N/c1ccccn1	x	x	x	-5	x
C[C@@H]1CN([C@H](C)CO)C(=O)c2cc(C3=CCCCC3)cnc2O[C@H]1CN(C)Cc1cccc(F)c1	1	7	0	-5	10
Cc1ccc(S(=O)(=O)n2cc(-c3ccccc3)c3ccccc32)cc1	x	0	0	-1	x
N#C[C@@H]1[C@H](c2ccc(-c3cncnc3)cc2)[C@H](CO)N1C(=O)CN1CCOCC1	0	1	0	4	1
Cc1ccc(S(=O)(=O)N[C@@H](CC(C)C)C(=O)N2CCC(C(=O)N[C@@H](Cc3ccccc3)C(=O)O)CC2)cc1	x	-3	x	2	x
C[C@H]1CN([C@@H](C)CO)S(=O)(=O)c2ccc(-c3cccc(F)c3)cc2O[C@H]1CN(C)C(=O)Nc1cc(F)ccc1F	0	-1	0	4	x
O=C(CC(F)(F)F)N1C[C@@H]2[C@H](c3ccccc31)[C@@H](CO)N2C(=O)C1CC1	1	36*	0	3	6
CNC[C@@H]1OCCCC[C@@H](C)Oc2ccc(NC(=O)CCCN(C)C)cc2C(=O)N([C@H](C)CO)C[C@H]1C	x	x	0	x	x
COC(=O)c1ccc(CON2C(=O)c3ccccc3C2=O)cc1	x	x	x	1	x

Assay outcomes (PubChem)
